Test results reported in ChEMBL document CHEMBL3120154, “2-[N-Alkyl(R-phenyl)-aminomethyl]-3-phenyl-7-trifluoromethylquinoxalines as anticancer agents inhibitors of folate enzymes” (Eur J Med Chem, 2014).

Experiments:
SK-MEL-5 = assay: Cytotoxicity against human SK-MEL-5 cells at 10^-4 M after 48 hrs by SRB assay; assay type: functional; conditions: SK-MEL-5, 48 h, read-out: GI
Method in brief: (§1)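 Second-stage screen in the 60-cell-line human tumor panel at NCI, over a 5-log range (100, 10, 1, 0.1, 0.01 micromolar). Cells were exposed to drug for 48 h and growth was estimated with a sulforhodamine B protein stain. The value is percent growth inhibition at each concentration.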

DU-145 = assay: Cytotoxicity against human DU145 cells at 10^-4 M after 48 hrs by SRB assay; assay type: functional; conditions: DU-145, 48 h, read-out: GI
Method in brief: (§2)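 Run by NCI on its 60-line human tumor cell panel, after a three-cell-line prescreen. Cells were exposed to drug for 48 h over a 5-log range: 100, 10, 1, 0.1 and 0.01 micromolar. Growth was estimated by sulforhodamine B (SRB) protein staining. Percent growth inhibition (I%) was recorded at each concentration relative to untreated control cells.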

SNB-75 = assay: Cytotoxicity against human SNB75 cells at 10^-4 M after 48 hrs by SRB assay; assay type: functional; conditions: SNB-75, 48 h, read-out: GI; method in brief: as §1
UACC-62 = assay: Cytotoxicity against human UACC62 cells at 10^-4 M after 48 hrs by SRB assay; assay type: functional; conditions: UACC-62, 48 h, read-out: GI; method in brief: as §1
U-251 = assay: Cytotoxicity against human U251 cells at 10^-4 M after 48 hrs by SRB assay; assay type: functional; conditions: U-251, 48 h, read-out: GI; method in brief: as §1
NCI/ADR-RES = assay: Cytotoxicity against human NCI/ADR-RES cells at 10^-4 M after 48 hrs by SRB assay; assay type: functional; conditions: read-out: GI
Method in brief: (§3)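 Run in the NCI 60-cell-line screen after a three-line prescreen. Cells got a 48 h drug exposure; viability/growth was estimated with the sulforhodamine B protein assay. Growth inhibition (I%) was recorded at 100, 10, 1, 0.1 and 0.01 micromolar. Percent growth is relative to untreated control cells, and negative values indicate cell kill.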

MOLT-4 = assay: Cytotoxicity against human MOLT4 cells at 10^-4 M after 48 hrs by SRB assay; assay type: functional; conditions: MOLT-4, 48 h, read-out: GI; method in brief: as §3
HOP-92 = assay: Cytotoxicity against human HOP92 cells at 10^-4 M after 48 hrs by SRB assay; assay type: functional; conditions: HOP-92, 48 h, read-out: GI; method in brief: as §2
TK-10 = assay: Cytotoxicity against human TK10 cells at 10^-4 M after 48 hrs by SRB assay; assay type: functional; conditions: TK-10, 48 h, read-out: GI; method in brief: as §1
[1] = Cytotoxicity against human OVCAR5 cells at 10^-4 M after 48 hrs by SRB assay; assay type: functional; conditions: OVCAR-5, 48 h, read-out: GI; method in brief: as §1
BT-549 = assay: Cytotoxicity against human BT549 cells at 10^-4 M after 48 hrs by SRB assay; assay type: functional; conditions: BT-549, 48 h, read-out: GI; method in brief: as §2
MCF7 [2] = assay: Cytotoxicity against human MCF7 cells assessed as cell growth at 10^-4 M after 48 hrs by alamar blue assay relative to untreated control; assay type: functional; conditions: MCF7, 48 h, read-out: Activity
Method in brief: (§4)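 Three-cell-line prescreen. Each line was inoculated and preincubated on a microtiter plate, then the agent was added at a single concentration (10^-4 or 10^-5 M) and incubated 48 h. Endpoint was measured with alamar blue, and growth is reported as a percentage of untreated control cells.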

SW-620 = assay: Cytotoxicity against human SW620 cells at 10^-4 M after 48 hrs by SRB assay; assay type: functional; conditions: SW-620, 48 h, read-out: GI; method in brief: as §1
OVCAR-8 = assay: Cytotoxicity against human OVCAR8 cells at 10^-4 M after 48 hrs by SRB assay; assay type: functional; conditions: OVCAR-8, 48 h, read-out: GI; method in brief: as §1
MDA-MB-231 = assay: Cytotoxicity against human MDA-MB-231 cells at 10^-4 M after 48 hrs by SRB assay; assay type: functional; conditions: MDA-MB-231, 48 h, read-out: GI; method in brief: as §3
K562 = assay: Cytotoxicity against human K562 cells at 10^-4 M after 48 hrs by SRB assay; assay type: functional; conditions: K562, 48 h, read-out: GI; method in brief: as §3
NCI-H460 = assay: Cytotoxicity against human NCI-H460 cells assessed as cell growth at 10^-4 M after 48 hrs by alamar blue assay relative to untreated control; assay type: functional; conditions: NCI-H460, 48 h, read-out: Activity; method in brief: as §4
ACHN = assay: Cytotoxicity against human ACHN cells at 10^-4 M after 48 hrs by SRB assay; assay type: functional; conditions: read-out: GI; method in brief: as §2
[3] = Cytotoxicity against human UO31 cells at 10^-4 M after 48 hrs by SRB assay; assay type: functional; conditions: UO-31, 48 h, read-out: GI; method in brief: as §1
HCT-116 = assay: Cytotoxicity against human HCT116 cells at 10^-4 M after 48 hrs by SRB assay; assay type: functional; conditions: HCT-116, 48 h, read-out: GI; method in brief: as §2
OVCAR-3 = assay: Cytotoxicity against human OVCAR3 cells at 10^-4 M after 48 hrs by SRB assay; assay type: functional; conditions: OVCAR-3, 48 h, read-out: GI; method in brief: as §3
CCRF-CEM = assay: Cytotoxicity against human CCRF-CEM cells at 10^-4 M after 48 hrs by SRB assay; assay type: functional; conditions: read-out: GI; method in brief: as §2
M14 = assay: Cytotoxicity against human M14 cells at 10^-4 M after 48 hrs by SRB assay; assay type: functional; conditions: M14, 48 h, read-out: GI; method in brief: as §3
MCF7 [4] = assay: Cytotoxicity against human MCF7 cells at 10^-4 M after 48 hrs by SRB assay; assay type: functional; conditions: MCF7, 48 h, read-out: GI; method in brief: as §3
Dihydrofolate reductase = biological target: T1, Dihydrofolate reductase (Homo sapiens, UniProt P00374); assay: Competitive inhibition of human dihydrofolate reductase by spectrophotometry
T1 sequence (P00374 whole entry): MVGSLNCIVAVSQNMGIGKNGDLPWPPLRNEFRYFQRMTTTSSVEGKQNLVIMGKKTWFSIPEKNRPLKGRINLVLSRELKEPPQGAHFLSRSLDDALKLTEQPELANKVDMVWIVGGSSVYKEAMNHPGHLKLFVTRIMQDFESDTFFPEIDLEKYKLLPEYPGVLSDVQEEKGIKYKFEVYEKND

IGROV-1 = assay: Cytotoxicity against human IGROV1 cells at 10^-4 M after 48 hrs by SRB assay; assay type: functional; conditions: IGROV-1, 48 h, read-out: GI; method in brief: as §2
[5] = Cytotoxicity against human EKVX cells at 10^-4 M after 48 hrs by SRB assay; assay type: functional; conditions: read-out: GI; method in brief: as §2
SF-268 = assay: Cytotoxicity against human SF268 cells at 10^-4 M after 48 hrs by SRB assay; assay type: functional; conditions: SF-268, 48 h, read-out: GI; method in brief: as §1
RPMI-8226 = assay: Cytotoxicity against human RPMI8226 cells at 10^-4 M after 48 hrs by SRB assay; assay type: functional; conditions: RPMI-8226, 48 h, read-out: GI; method in brief: as §1
T47D = assay: Cytotoxicity against human T47D cells at 10^-4 M after 48 hrs by SRB assay; assay type: functional; conditions: read-out: GI; method in brief: as §1
PC-3 = assay: Cytotoxicity against human PC3 cells at 10^-4 M after 48 hrs by SRB assay; assay type: functional; conditions: PC-3, 48 h, read-out: GI; method in brief: as §1
SK-MEL-2 = assay: Cytotoxicity against human SK-MEL-2 cells at 10^-4 M after 48 hrs by SRB assay; assay type: functional; conditions: SK-MEL-2, 48 h, read-out: GI; method in brief: as §1
Malme-3M = assay: Cytotoxicity against human MALME-3M cells at 10^-4 M after 48 hrs by SRB assay; assay type: functional; conditions: read-out: GI; method in brief: as §3

Row | Compound | inhibition of growth at 100 µM (SK-MEL-5) [%] | inhibition of growth at 100 µM (DU-145) [%] | inhibition of growth at 100 µM (SNB-75) [%] | inhibition of growth at 100 µM (UACC-62) [%] | inhibition of growth at 100 µM (U-251) [%] | inhibition of growth at 100 µM (NCI/ADR-RES) [%] | inhibition of growth at 100 µM (MOLT-4) [%] | inhibition of growth at 100 µM (HOP-92) [%] | inhibition of growth at 100 µM (TK-10) [%] | inhibition of growth at 100 µM [1] [%] | inhibition of growth at 100 µM (BT-549) [%] | growth at 100 µM (MCF7 [2]) [%] | inhibition of growth at 100 µM (SW-620) [%] | inhibition of growth at 100 µM (OVCAR-8) [%] | inhibition of growth at 100 µM (MDA-MB-231) [%] | inhibition of growth at 100 µM (K562) [%] | growth at 100 µM (NCI-H460) [%] | inhibition of growth at 100 µM (ACHN) [%] | inhibition of growth at 100 µM [3] [%] | inhibition of growth at 100 µM (HCT-116) [%] | further results
1 | C#CCN(Cc1nc2cc(C(F)(F)F)ccc2nc1-c1ccccc1)c1ccc(F)c(F)c1 | 144 | 78 | < 40 | 73 | 59 | 67 | 82 | 63 | 48 | < 40 | 67 | 40 | 82 | 98 | 90 | 78 | 18 | 56 | 73 | 77 | inhibition of growth at 100 µM (OVCAR-3): 116%; inhibition of growth at 100 µM (CCRF-CEM): 98%; inhibition of growth at 100 µM (M14): 41%; inhibition of growth at 100 µM (MCF7 [4]): 94%; Ki (Dihydrofolate reductase): 8 µM; inhibition of growth at 100 µM (IGROV-1): 58%; inhibition of growth at 100 µM [5]: 123%; inhibition of growth at 100 µM (SF-268): 91%; inhibition of growth at 100 µM (RPMI-8226): 107%; inhibition of growth at 100 µM (T47D): 61%; inhibition of growth at 100 µM (PC-3): 78%
2 | CCN(Cc1nc2cc(C(F)(F)F)ccc2nc1-c1ccccc1)c1ccc(OC)c(OC)c1 | 191 | 173 | 115 | 195 | 198 | 84 | 122 | 184 | 109 | 152 | 167 | 1 | 164 | 174 | 174 | 160 | 0 | 142 | 145 | 199 | inhibition of growth at 100 µM (SK-MEL-2): 172%; inhibition of growth at 100 µM (OVCAR-3): 194%; inhibition of growth at 100 µM (CCRF-CEM): 146%; inhibition of growth at 100 µM (M14): 194%; inhibition of growth at 100 µM (MCF7 [4]): 86%; Ki (Dihydrofolate reductase): 4 µM; inhibition of growth at 100 µM (IGROV-1): 178%; inhibition of growth at 100 µM [5]: 112%; inhibition of growth at 100 µM (SF-268): 99%; inhibition of growth at 100 µM (RPMI-8226): 162%; inhibition of growth at 100 µM (T47D): 120%; inhibition of growth at 100 µM (PC-3): 185%
3 | C#CCN(Cc1nc2cc(C(F)(F)F)ccc2nc1-c1ccccc1)c1ccc(F)cc1 | 180 | 82 | 54 | 96 | 85 | 108 | 81 | 106 | 123 | 56 | 77 | 41 | 93 | 96 | 129 | 89 | 6 | 89 | 83 | 94 | inhibition of growth at 100 µM (Malme-3M): 129%; inhibition of growth at 100 µM (OVCAR-3): 94%; inhibition of growth at 100 µM (CCRF-CEM): 94%; inhibition of growth at 100 µM (M14): 71%; inhibition of growth at 100 µM (MCF7 [4]): 89%; Ki (Dihydrofolate reductase): 8 µM; inhibition of growth at 100 µM (IGROV-1): 86%; inhibition of growth at 100 µM [5]: 120%; inhibition of growth at 100 µM (SF-268): 82%; inhibition of growth at 100 µM (RPMI-8226): 117%; inhibition of growth at 100 µM (T47D): 90%; inhibition of growth at 100 µM (PC-3): 92%
